The source of these data is ChEMBL document CHEMBL2069265, “Synthesis and biological evaluation of optically active conjugated γ- and δ-lactone derivatives” (2012).

≈ marks a conversion by molar mass, not a printed value. Calls of active or inactive are those of the source. The calls are words filed in the database; no cut-off is given here.

Test [1] has as its system Staphylococcus aureus. The test can be described thus: Antibacterial activity against Staphylococcus aureus ATCC 6538 after 24 hrs. It is filed as functional.
The test system of test [2] is Pseudomonas aeruginosa. The test can be described thus: Antibacterial activity against Pseudomonas aeruginosa ATCC 9027 at 10 to 100 mg/ml after 24 hrs by disc diffusion method. The format is functional, organism-based. The procedure, abridged: (§1)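 Modified disc diffusion: LB agar plates seeded at 10^6 cells/mL; 6 mm filter discs soaked in 50 µL of compound at 10–100 mg/mL in DMSO or methanol, placed on plates, 37 °C for 24 h. Inhibition zone ≥7 mm scored susceptible. Solvent discs tested; positive controls gentamicine, streptomycine or nystatin discs at 10 mg/mL.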
(In general: Agar diffusion results depend on both activity and mobility in agar.)

Test [3] concerns Pseudomonas aeruginosa. Nature of the test: Antibacterial activity against Pseudomonas aeruginosa ATCC 9027 after 24 hrs. It is filed as functional, organism-based.
For test [4], the system named is Radical scavenging activity. The test can be described thus: Antioxidant activity assessed as DPPH radical scavenging activity at 80 uM. The format is functional. The procedure, abridged: (§2)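 DPPH radical scavenging per Blois; compounds 10–80 µM in methanol (some runs 10–200 µM, values reported at 80 µM). Absorbance at 517 nm; scavenging % = (A517 control − A517 sample)/A517 control × 100. Alpha tocopherol as control. Means ± SD of three parallel measurements.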
Background: DPPH is a stable violet radical that fades when it is reduced.

The nature of test [5]: Metal chelating activity of the compound assessed as ratio of Fe2+ concentration to compound concentration. It is filed as functional. In short, it runs like this:
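Fe3+ reducing activity by modified ferrozine method; [Fe2+] calculated from extinction coefficient 27,900 M-1cm-1 of Fe(ferrozine)2+ complex, expressed as µM Fe2+ per µM compound. Means ± SD of three parallel measurements.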

For test [6], the system named is Bacillus subtilis. Nature of the test: Antibacterial activity against Bacillus subtilis ATCC 6633 at 10 to 100 mg/ml after 24 hrs by disc diffusion method. It is filed as functional. The procedure, abridged: as §1
For test [7], the system named is Escherichia coli. The test can be described thus: Antibacterial activity against Escherichia coli ATCC 3509 at 10 to 100 mg/ml after 24 hrs by disc diffusion method. The format is functional. The procedure, abridged:
as §1

Test [8] concerns Escherichia coli. Nature of the test: Antibacterial activity against Escherichia coli ATCC 3509 after 24 hrs. It is filed as functional.
The test system of the next test is Liver microsomes. The test can be described thus: Antioxidant activity in Wistar rat liver microsomes assessed as reduction of lipid peroxidase activity by TBA assay. It is filed as functional. On the set-up: concentration or dose not given beside the values. To be noted: Microsome. The procedure, abridged: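 TBA assay of lipid peroxidation in liver microsomes isolated from three Wistar rats, following Raj et al.; reduced lipid peroxidase activity taken as antioxidant activity, expressed as %.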
(In general: Microsomes from liver hold many membrane-bound enzymes, among them those of drug oxidation.)

Test [9] deals with Candida albicans. The test can be described thus: Antifungal activity against Candida albicans ATCC 10231 after 24 hrs. The format is functional.
Test [10] relates to Bacillus subtilis. The test can be described thus: Antibacterial activity against Bacillus subtilis ATCC 6633 after 24 hrs. The format is functional.
The subject of test [11] is Staphylococcus aureus. Nature of the test: Antibacterial activity against Staphylococcus aureus ATCC 6538 at 10 to 100 mg/ml after 24 hrs by disc diffusion method. It is filed as functional. The procedure, abridged: as §1
The subject of test [12] is Candida albicans. Nature of the test: Antifungal activity against Candida albicans ATCC 10231 at 10 to 100 mg/ml after 24 hrs by disc diffusion method. It is filed as functional. In short, it runs like this:
as §1

Test [13] relates to Radical scavenging activity. The test can be described thus: Antioxidant activity assessed as DPPH radical scavenging activity at 11 uM. It is filed as functional. The procedure, abridged: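 DPPH radical scavenging at 11 µM compound in methanol, absorbance at 517 nm; % scavenging calculated from control versus sample A517. Alpha tocopherol control; mean ± SD of three parallel measurements.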

The test system of test [14] is Radical scavenging activity. Nature of the test: Antioxidant activity assessed as DPPH radical scavenging activity at 11 to 1000 uM. It is filed as functional. In short, it runs like this:
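DPPH scavenging in methanol, read as loss of absorbance at 517 nm, value obtained over 1000–11 µM compound; % = (A517 control − A517 sample)/A517 control × 100. Alpha tocopherol control; three parallel measurements, means ± SD.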

In test [15] the test system is Bacillus subtilis. The test can be described thus: Antibacterial activity against Bacillus subtilis ATCC 6633 at 50 mg/ml after 24 hrs by disc diffusion method. It is filed as functional, organism-based. The procedure, abridged:
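Disc diffusion on LB agar plates inoculated with 10^6 cells/mL. 6 mm filter discs saturated with 50 µL of compound solution (10–100 mg/mL in DMSO or methanol), placed on plates and incubated at 37 °C for 24 h. Inhibition zone diameter read; zones of 7 mm or more scored as susceptible. Solvent discs tested; gentamicine disc (10 mg/mL) as positive control.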

Test [16] deals with Radical scavenging activity. Nature of the test: Antioxidant activity assessed as DPPH radical scavenging activity at 10 to 80 uM. It is filed as functional. In short, it runs like this: as §2
The test system of test [17] is Escherichia coli. Nature of the test: Antibacterial activity against Escherichia coli ATCC 3509 at 50 mg/ml after 24 hrs by disc diffusion method. The format is functional. To be noted: ATCC 3509, 24 h, read-out: DIZ. The procedure, abridged:
(§3)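 Disc diffusion on LB agar seeded at 10^6 cells/mL. 6 mm discs are saturated with 50 µL compound solution in DMSO or methanol and incubated at 37 °C for 24 h. Inhibition zones of 7 mm or more are counted as susceptible. Solvent discs are run, with streptomycine discs (10 mg/mL) as positive control.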

The test system of test [18] is Staphylococcus aureus. The test can be described thus: Antibacterial activity against Staphylococcus aureus ATCC 6538 at 50 mg/ml after 24 hrs by disc diffusion method. The format is functional. The following applies: ATCC 6538, 24 h, read-out: DIZ. In short, it runs like this:
as §3

By MIC is commonly meant the least concentration at which growth counts as inhibited. For `O=C1C=CCC(c2ccco2)O1` (racemic), the MIC entry with Staphylococcus aureus [1], with Pseudomonas aeruginosa [3], in the test with Escherichia coli [8], in the test with Candida albicans [9] and in the test with Bacillus subtilis [10] was “inactive” each time. Also, the “diameter of the inhibition zone (DIZ)” value with Pseudomonas aeruginosa [2], in the test on Bacillus subtilis [6], in the test with Escherichia coli [7], in the test on Staphylococcus aureus [11] and in the test on Candida albicans [12] was “inactive” in each case. Moreover, the figures for the Activity (in test [4]; in the test with Liver microsomes) were 38.1% and 24.5%, respectively. Moreover, the Ratio in test [5] was found to be 0.

In the case of `CC1=CC(c2cccs2)OC1=O` (racemic), the MIC result in the test with Staphylococcus aureus [1], in the test with Pseudomonas aeruginosa [3], in the test with Escherichia coli [8] and in the test on Bacillus subtilis [10] was “inactive” throughout. For the same molecule, the “diameter of the inhibition zone (DIZ)” value in the test on Pseudomonas aeruginosa [2], with Bacillus subtilis [6], with Escherichia coli [7] and in the test on Staphylococcus aureus [11] was “inactive” in each case. The Activity in [13] was 93.3%. This molecule also displayed an MIC against Candida albicans [9] (ATCC 10231, 24 h) of 25 µg/mL (≈ 139 µM). Also, the “diameter of the inhibition zone (DIZ)” value with Candida albicans [12] worked out at 7.5 mm.

Regarding `CC1=CCC(c2cccs2)OC1=O` (racemic), the minimum inhibitory concentration (MIC) against Staphylococcus aureus [1] (ATCC 6538, 24 h) worked out at 25 µg/mL (≈ 129 µM); with Escherichia coli [8] (ATCC 3509, 24 h), 12 µg/mL (≈ 61.8 µM); in the test on Candida albicans [9] (ATCC 10231, 24 h) it was 25 µg/mL (≈ 129 µM). Also, the “diameter of the inhibition zone (DIZ)” value with Pseudomonas aeruginosa [2] and in the test with Bacillus subtilis [6] was “inactive” in each case. Further, the MIC result with Pseudomonas aeruginosa [3] and in the test on Bacillus subtilis [10] was “inactive” throughout. The “diameter of the inhibition zone (DIZ)” value with Escherichia coli [7] is 8 mm; with Staphylococcus aureus [11], 7.5 mm; in the test with Candida albicans [12], 12 mm. For the same molecule, the Activity in test [14] worked out at 7.11%.

GENTAMICIN displayed an inhibition zone (IZ) in the test on Bacillus subtilis [15] of 17 mm.

As for `O=C1C=C[C@@H](c2cccs2)O1`, the MIC result in the test on Staphylococcus aureus [1], in the test with Pseudomonas aeruginosa [3], in the test on Escherichia coli [8], with Candida albicans [9] and in the test on Bacillus subtilis [10] was “inactive” each time. Further, the “diameter of the inhibition zone (DIZ)” value with Pseudomonas aeruginosa [2], in the test on Bacillus subtilis [6], with Escherichia coli [7], with Staphylococcus aureus [11] and with Candida albicans [12] was “inactive” each time. The Ratio in [5] is 0.015. In addition, the Activity in the test on Liver microsomes was 54.7%. The result in test [16] was inactive.

`O=C1C=CC[C@H](c2cccs2)O1`: the minimal inhibitory concentration (MIC) in the test with Staphylococcus aureus [1] (ATCC 6538, 24 h) was determined as 40 µg/mL (≈ 222 µM); with Escherichia coli [8] (ATCC 3509, 24 h), 50 µg/mL (≈ 277 µM); in the test on Candida albicans [9] (ATCC 10231, 24 h) it was 40 µg/mL (≈ 222 µM); in the test with Bacillus subtilis [10] (ATCC 6633, 24 h), 50 µg/mL (≈ 277 µM). In addition, in the test on Pseudomonas aeruginosa [2], the “diameter of the inhibition zone (DIZ)” value is “inactive”. The MIC entry in the test on Pseudomonas aeruginosa [3] was “inactive”. Moreover, in test [5], the Ratio is 0.04. Also, the “diameter of the inhibition zone (DIZ)” value turned out to be 7 mm in the test on Bacillus subtilis [6], 7 mm in the test on Escherichia coli [7], 8.5 mm in the test with Staphylococcus aureus [11] and 7 mm in the test on Candida albicans [12]. Besides, the outcome (in the test on Liver microsomes; in test [16]) was inactive.

For `O=C1C=CC[C@@H](c2ccco2)O1`, the MIC result in the test on Staphylococcus aureus [1], in the test with Pseudomonas aeruginosa [3], with Escherichia coli [8], in the test with Candida albicans [9] and with Bacillus subtilis [10] was “inactive” in each case. Moreover, the “diameter of the inhibition zone (DIZ)” value in the test with Pseudomonas aeruginosa [2], in the test with Bacillus subtilis [6], in the test with Escherichia coli [7], in the test with Staphylococcus aureus [11] and with Candida albicans [12] was “inactive” in each case. Further, the figures for the Activity (in test [4]; in the test on Liver microsomes) were 38% and 7.45%, respectively. The Ratio in [5] is 0.

In the case of `CC1=C[C@@H](c2cccs2)OC1=O`, the MIC entry in the test on Staphylococcus aureus [1], in the test with Pseudomonas aeruginosa [3], in the test on Candida albicans [9] and with Bacillus subtilis [10] was “inactive” throughout. Moreover, the “diameter of the inhibition zone (DIZ)” value with Pseudomonas aeruginosa [2], in the test with Bacillus subtilis [6], with Staphylococcus aureus [11] and with Candida albicans [12] was “inactive” throughout. Besides, in [13], the Activity amounted to 50.6%. Also, the “diameter of the inhibition zone (DIZ)” value in the test on Escherichia coli [7] came out at 9.5 mm. In the test on Escherichia coli [8] (ATCC 3509, 24 h), this molecule returned an MIC of 25 µg/mL (≈ 139 µM).

As for `CN[C@@H]1[C@H](O[C@H]2[C@H](O[C@H]3[C@H](O)[C@@H](O)[C@H](N=C(N)N)[C@@H](O)[C@@H]3N=C(N)N)O[C@@H](C)[C@]2(O)C=O)O[C@@H](CO)[C@H](O)[C@H]1O` [STREPTOMYCIN], the values for the zone of inhibition at 50000 µg/mL in the test with Escherichia coli [17] and in the test on Staphylococcus aureus [18] were 18 mm and 15 mm, respectively.
